This is an account of results in paper PMC3947009 (ACS Chemical Biology, 2013).

Where “and” joins values, the source holds several entries; their conditions need not be identical. Identical values can stand only once.

The target in this assay is GluA2 LBD (S1S2J, rat GluA2-flop subunit, N754S) (Rattus norvegicus, UniProt P19491, DEL528-650/N775S/S652T/V651G). In kind it is biochemical. In short, it runs like this: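 Trypsin-detagged LBD (residues N392-K506/P632-S775, GT linker) from E. coli Origami B(DE3), purified by ion exchange and sizing. Protein 0.017–0.1 mM in 10 mM glutamate, 25 mM NaCl, 25 mM Tris-Cl pH 7, with modulator from DMSO (1 µL per 30 µL); kept at 4 °C; synchrotron SAXS. Dimer fraction fit with monomer/dimer form factors (1FTJ); EC50 from dimerization curves; constants from simultaneous one- or two-site equilibrium fits.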

Turning to `NS(=O)(=O)c1cc2c(cc1Cl)NC(C1CC3C=CC1C3)NS2(=O)=O` (centres unmarked) [CYTZ, cyclothiazide], the EC50 was in the range of 100 to 200 µM and the Kd is about 5 µM. Besides, the “fold lower EC50 for dimerization than HFMZ” value (CYTZ vs HFMZ) is given as 20 ×. The “fold lower EC50 for dimerization than TCMZ” value (CYTZ vs TCMZ) turned out to be 10 ×.

Take `NS(=O)(=O)c1cc2c(cc1C(F)(F)F)NCNS2(=O)=O` [HFMZ, hydroflumethiazide]: the EC50 lay within 2000 to 5000 µM and the Kd is about 5 µM.

Turning to `NS(=O)(=O)c1cc2c(cc1Cl)NC(C(Cl)Cl)NS2(=O)=O` (centres unmarked) [TCMZ, trichlormethiazide], the EC50 lay in the range of 1000 to 2000 µM; the Kd is 46.8 µM and ~50 µM.

By EC50 is commonly meant the concentration at which the effect is half-maximal. A word on the Kd: it is the concentration at which binding is half-saturated.
